Assay results: ChEMBL document CHEMBL2396571, “Synthesis and biological evaluation of C-glucosides with azulene rings as selective SGLT2 inhibitors for the treatment of type 2 diabetes mellitus: discovery of YM543” (Bioorg Med Chem, 2013)
Calls of active or inactive are those of the source. The rule behind the calls is not given here.

What was measured:
[1] = species on record: Homo sapiens; assay: Selectivity ratio of IC50 for human SGLT1 to IC50 for human SGLT2
[2] = Cmax in Sprague-Dawley rat at 3 mg/kg, po; type: ADME, organism-based; parameters: dose 3 mg/kg, route oral; conditions: in vivo
Summary of the method: (§1)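 Male Sprague–Dawley rats, bought at 5–7 weeks of age. A single 1.0 mg/kg intravenous dose or a single 3 mg/kg oral dose was given. Plasma pharmacokinetic parameters were derived: T1/2, CLtot, Vdss, Cmax, Tmax, AUC(0–inf) and oral bioavailability F.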

[3] = Oral bioavailability in Sprague-Dawley rat at 3 mg/kg; type: ADME, organism-based; conditions: in vivo; summary of the method: as §1
[4] = Half life in Sprague-Dawley rat at 1 mg/kg, iv; type: ADME, organism-based; parameters: dose 1 mg/kg, route intravenous; conditions: in vivo; summary of the method: as §1
[5] = system: Rattus norvegicus; assay: Antihyperglycemic activity in streptozotocin-induced type-1 diabetes mellitus rat model assessed as reduction of blood glucose level at 0.1 to 3 mg/kg, po measured for 8 hrs
[6] = system: Rattus norvegicus; assay: Volume of distribution at steady state in Sprague-Dawley rat at 1 mg/kg, iv; type: ADME, organism-based; parameters: dose 1 mg/kg, route intravenous; conditions: in vivo; summary of the method: as §1
[7] = system: Mus musculus; assay: Antihyperglycemic activity in po dosed KK/Ay type-2 diabetic mouse model assessed as increase in urinary glucose excretion measured over 24 hrs; type: functional, organism-based; conditions: Urine
[8] = AUC (0 to infinity) in Sprague-Dawley rat at 1 mg/kg, iv; type: ADME, organism-based; parameters: time infinity, dose 1 mg/kg, route intravenous; conditions: plasma; summary of the method: as §1
[9] = system: Mus musculus; assay: Antihyperglycemic activity in KK/Ay type-2 diabetic mouse model assessed as increase in urinary glucose excretion at => 0.3 mg/kg, po measured over 12 hrs; type: functional, organism-based; parameters: dose 0.3 mg/kg; conditions: Urine
[10] = Half life in Sprague-Dawley rat at 3 mg/kg, po; type: ADME, organism-based; parameters: dose 3 mg/kg, route oral; conditions: in vivo; summary of the method: as §1
[11] = system: Mus musculus; assay: Antihyperglycemic activity in KK/Ay type-2 diabetic mouse model assessed as reduction of blood glucose level at 3 mg/kg, po measured for 8 hrs relative to vehicle-treated control; type: functional; parameters: scale not given: the % may be the effect or the level left
Summary of the method: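 KK/Ay mice in the fed condition were given a single oral dose (0.1–3 mg/kg). Blood glucose was followed over time, and suppression of glucose AUC was calculated relative to vehicle. Mean ± SEM, 6 animals per group.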

[12] = Tmax in Sprague-Dawley rat at 3 mg/kg, po; type: ADME, organism-based; parameters: dose 3 mg/kg, route oral; conditions: in vivo; summary of the method: as §1
[13] = Ratio of drug level in kidney to plasma in Sprague-Dawley rat at 1 mg/kg, iv and 3 mg/kg, po; type: ADME, organism-based
Summary of the method: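 Male Sprague–Dawley rats received a single 1.0 mg/kg iv or a single 3 mg/kg oral dose. Drug concentration in kidney was compared with that in plasma.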

[14] = target: T1, Sodium/glucose cotransporter 2 (Homo sapiens, UniProt P31639); assay: Inhibition of human SGLT2 expressed in CHO cells assessed as [14C]-methyl-alpha-D-glucopyranoside accumulation; type: cell-based
T1 sequence (P31639 whole entry): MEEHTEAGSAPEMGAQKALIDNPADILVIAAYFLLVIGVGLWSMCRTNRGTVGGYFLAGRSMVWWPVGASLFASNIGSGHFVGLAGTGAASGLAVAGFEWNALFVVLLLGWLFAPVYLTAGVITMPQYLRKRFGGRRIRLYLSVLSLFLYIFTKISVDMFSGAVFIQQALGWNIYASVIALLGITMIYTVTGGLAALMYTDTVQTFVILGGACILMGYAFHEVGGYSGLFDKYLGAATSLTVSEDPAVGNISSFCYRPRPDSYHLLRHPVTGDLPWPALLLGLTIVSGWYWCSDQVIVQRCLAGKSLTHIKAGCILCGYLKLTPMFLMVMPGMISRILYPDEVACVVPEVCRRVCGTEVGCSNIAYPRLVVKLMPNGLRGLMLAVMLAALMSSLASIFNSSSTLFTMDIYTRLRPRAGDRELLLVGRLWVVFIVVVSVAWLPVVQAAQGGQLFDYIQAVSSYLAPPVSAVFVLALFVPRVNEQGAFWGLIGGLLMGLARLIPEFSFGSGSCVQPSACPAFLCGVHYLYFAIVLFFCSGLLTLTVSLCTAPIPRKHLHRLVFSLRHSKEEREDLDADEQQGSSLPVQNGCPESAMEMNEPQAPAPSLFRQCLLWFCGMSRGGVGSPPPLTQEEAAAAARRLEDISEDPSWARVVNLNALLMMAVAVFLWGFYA

Ratio IC50 [1] | IC50 [14] [nM] | SMILES | further results
280 |  | OC[C@H]1O[C@@H](c2cc(Cc3cc4cccccc-4c3)ccc2O)[C@H](O)[C@@H](O)[C@@H]1O [YM-543 FREE ACID] | Cmax [2]: 101 ng/mL; bioavailability [3]: 29%; half-life [4]: 54 min; Activity [5]: Active; Vdss [6]: 3.36 L/kg; Activity [7]: Dose-dependent effect; AUC(0-inf) [8]: 403 ng·h/mL; Activity [9]: Active; half-life [10]: 78 min; Activity [11]: 56%; Tmax [12]: 30 min; Kp [13]: 23
200 | 70 | OC[C@H]1O[C@@H](c2cc(Cc3cc4cccccc-4c3)ccc2Cl)[C@H](O)[C@@H](O)[C@@H]1O | 
35 | 17 | COc1ccc([C@@H]2O[C@H](CO)[C@@H](O)[C@H](O)[C@H]2O)cc1Cc1cc2cccccc-2c1 | 
 | 44000 | Cc1cc(Cc2cccc([C@@H]3O[C@H](CO)[C@@H](O)[C@H](O)[C@H]3O)c2)c2cccccc1-2 | 
610 | 14 | OC[C@H]1O[C@@H](c2ccc(F)c(Cc3cc4cccccc-4c3)c2)[C@H](O)[C@@H](O)[C@@H]1O | 
> 10 | 970 | OC[C@H]1O[C@@H](c2cccc(Cc3cc4cccccc-4c3Cc3ccccc3)c2)[C@H](O)[C@@H](O)[C@@H]1O | 
> 1.9 | 5200 | CCc1c(Cc2cccc([C@@H]3O[C@H](CO)[C@@H](O)[C@H](O)[C@H]3O)c2)cc2cccccc1-2 | 
140 | 7.9 | OC[C@H]1O[C@@H](c2ccc(Cl)c(Cc3cc4cccccc-4c3)c2)[C@H](O)[C@@H](O)[C@@H]1O | 
590 |  | OC[C@H]1O[C@@H](c2cccc(Cc3cc4cccccc-4c3)c2)[C@H](O)[C@@H](O)[C@@H]1O | 
230 |  | OC[C@H]1O[C@@H](c2cccc(Cc3ccc4cccc-4cc3)c2)[C@H](O)[C@@H](O)[C@@H]1O | 
123 | 39 | OC[C@H]1O[C@@H](c2cc(Cc3cc4cccccc-4c3)ccc2F)[C@H](O)[C@@H](O)[C@@H]1O | 
2100 |  | COc1ccc(Cc2cc3cccccc-3c2)cc1[C@@H]1O[C@H](CO)[C@@H](O)[C@H](O)[C@H]1O | 
> 0.8 | 12000 | CC(=O)c1c(Cc2cccc([C@@H]3O[C@H](CO)[C@@H](O)[C@H](O)[C@H]3O)c2)cc2cccccc1-2 | 
